Measurements published in ChEMBL document CHEMBL1141640, “Cyclic guanidines as dual 5-HT5A/5-HT7 receptor ligands: optimising brain penetration” (Bioorg Med Chem Lett, 2008).

How the values were obtained:
[1] = Selectivity for human 5HT5A receptor over 5HT2A receptor
[2] = Distribution coefficient, log D of the compound; type: physicochemical; conditions: octanol/water
Procedure, shortened: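 Lipophilicity reported as log D at pH 7.4 (log D7.4), measured alongside the guanidine pKa.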

[3] = biological target: T1, 5-hydroxytryptamine receptor 2C (Homo sapiens, UniProt P28335); assay: Binding affinity to 5HT2C receptor
T1 sequence (P28335 whole entry): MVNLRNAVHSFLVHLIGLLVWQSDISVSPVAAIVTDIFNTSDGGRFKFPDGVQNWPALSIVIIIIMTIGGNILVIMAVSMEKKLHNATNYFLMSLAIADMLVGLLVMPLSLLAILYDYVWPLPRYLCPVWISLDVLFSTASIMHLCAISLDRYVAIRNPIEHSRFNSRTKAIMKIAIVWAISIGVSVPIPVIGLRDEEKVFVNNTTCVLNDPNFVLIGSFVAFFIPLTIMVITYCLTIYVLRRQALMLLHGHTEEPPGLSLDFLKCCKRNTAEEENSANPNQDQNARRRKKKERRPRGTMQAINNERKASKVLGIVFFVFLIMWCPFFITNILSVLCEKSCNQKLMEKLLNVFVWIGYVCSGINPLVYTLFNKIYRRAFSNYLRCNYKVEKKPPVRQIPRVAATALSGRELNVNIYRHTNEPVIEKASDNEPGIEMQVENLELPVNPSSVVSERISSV

[4] = biological target: T2, 5-hydroxytryptamine receptor 1D (Homo sapiens, UniProt P28221); assay: Binding affinity to 5HT1D receptor
[5] = Dissociation constant, pKa of the compound; type: physicochemical
[6] = biological target: 5-hydroxytryptamine receptor 7 (Homo sapiens, UniProt P34969); assay: Binding affinity to human 5HT7 receptor
[7] = biological target: T3, 5-hydroxytryptamine receptor 1A (Homo sapiens, UniProt P08908); assay: Binding affinity to 5HT1A receptor
T3 sequence (P08908 whole entry): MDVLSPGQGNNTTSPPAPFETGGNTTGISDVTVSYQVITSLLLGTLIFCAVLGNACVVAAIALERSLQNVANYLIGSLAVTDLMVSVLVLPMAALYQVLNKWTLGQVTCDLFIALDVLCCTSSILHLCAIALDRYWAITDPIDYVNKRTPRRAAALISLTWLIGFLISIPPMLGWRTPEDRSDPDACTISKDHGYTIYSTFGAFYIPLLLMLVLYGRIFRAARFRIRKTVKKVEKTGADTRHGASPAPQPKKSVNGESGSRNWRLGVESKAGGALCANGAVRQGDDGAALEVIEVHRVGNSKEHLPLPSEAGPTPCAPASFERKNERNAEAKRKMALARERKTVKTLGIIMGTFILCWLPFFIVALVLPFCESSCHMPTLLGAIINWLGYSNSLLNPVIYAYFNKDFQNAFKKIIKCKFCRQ

[8] = Selectivity for human 5HT5A receptor over 5HT3 receptor
[9] = Selectivity for human 5HT5A receptor over 5HT6 receptor
[10] = biological target: 5-hydroxytryptamine receptor 5A (Homo sapiens, UniProt P47898); assay: Binding affinity to human 5HT5A receptor; conditions: read-out: Ki
[11] = biological target: T4, 5-hydroxytryptamine receptor 3A (Homo sapiens, UniProt P46098); assay: Binding affinity to human 5HT3 receptor
T4 sequence (P46098 whole entry): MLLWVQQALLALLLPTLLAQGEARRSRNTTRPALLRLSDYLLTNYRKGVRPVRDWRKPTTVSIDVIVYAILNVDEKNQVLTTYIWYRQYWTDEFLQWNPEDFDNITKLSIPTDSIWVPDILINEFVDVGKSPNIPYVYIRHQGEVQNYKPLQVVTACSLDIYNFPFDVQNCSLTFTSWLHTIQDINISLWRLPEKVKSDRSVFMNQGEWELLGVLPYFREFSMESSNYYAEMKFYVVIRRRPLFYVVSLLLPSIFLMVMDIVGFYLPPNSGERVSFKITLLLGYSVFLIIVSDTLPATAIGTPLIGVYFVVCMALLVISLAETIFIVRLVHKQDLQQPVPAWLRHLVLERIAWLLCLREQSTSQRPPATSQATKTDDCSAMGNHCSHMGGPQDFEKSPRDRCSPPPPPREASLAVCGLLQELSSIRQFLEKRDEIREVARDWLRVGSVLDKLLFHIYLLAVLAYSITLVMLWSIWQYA

[12] = biological target: T3, 5-hydroxytryptamine receptor 1A; assay: Binding affinity to human 5HT1A receptor
[13] = biological target: 5-hydroxytryptamine receptor 5A (Rattus norvegicus, UniProt P35364); assay: Binding affinity to rat 5HT5A receptor
[14] = biological target: T1, 5-hydroxytryptamine receptor 2C; assay: Binding affinity to human 5HT2C receptor
[15] = biological target: T2, 5-hydroxytryptamine receptor 1D; assay: Binding affinity to human 5HT1D receptor
[16] = biological target: 5-hydroxytryptamine receptor 6 (Homo sapiens, UniProt P50406); assay: Binding affinity to human 5HT6 receptor
[17] = biological target: 5-hydroxytryptamine receptor 2A (Homo sapiens, UniProt P28223); assay: Binding affinity to human 5HT2A receptor
[18] = biological target: Histamine H1 receptor (Homo sapiens, UniProt P35367); assay: Binding affinity to histamine H1 receptor
Chain of Histamine H1 receptor (P35367 whole entry): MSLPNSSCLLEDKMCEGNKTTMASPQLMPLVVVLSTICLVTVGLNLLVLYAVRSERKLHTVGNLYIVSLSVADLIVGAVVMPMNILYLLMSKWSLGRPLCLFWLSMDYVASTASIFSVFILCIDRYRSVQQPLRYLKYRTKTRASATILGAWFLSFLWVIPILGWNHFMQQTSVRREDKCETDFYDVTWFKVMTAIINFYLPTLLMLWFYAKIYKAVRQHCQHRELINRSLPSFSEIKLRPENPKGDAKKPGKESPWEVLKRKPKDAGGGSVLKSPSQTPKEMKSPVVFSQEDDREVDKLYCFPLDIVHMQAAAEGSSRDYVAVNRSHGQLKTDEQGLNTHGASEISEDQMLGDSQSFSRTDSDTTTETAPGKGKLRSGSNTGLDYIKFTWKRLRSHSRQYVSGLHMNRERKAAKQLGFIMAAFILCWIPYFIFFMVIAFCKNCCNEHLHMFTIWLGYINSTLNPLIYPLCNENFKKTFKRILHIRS

T2 sequence (P28221 whole entry): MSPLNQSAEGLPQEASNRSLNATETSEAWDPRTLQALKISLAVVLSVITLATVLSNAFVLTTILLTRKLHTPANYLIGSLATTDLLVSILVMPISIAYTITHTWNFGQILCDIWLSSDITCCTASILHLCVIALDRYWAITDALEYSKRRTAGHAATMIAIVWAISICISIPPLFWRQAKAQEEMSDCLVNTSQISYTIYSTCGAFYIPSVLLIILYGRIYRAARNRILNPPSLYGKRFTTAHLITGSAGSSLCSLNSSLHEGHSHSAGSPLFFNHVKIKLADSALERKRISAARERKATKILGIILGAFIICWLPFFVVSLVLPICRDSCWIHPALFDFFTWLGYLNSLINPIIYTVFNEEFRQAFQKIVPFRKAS
Chain of 5-hydroxytryptamine receptor 7 (P34969 whole entry): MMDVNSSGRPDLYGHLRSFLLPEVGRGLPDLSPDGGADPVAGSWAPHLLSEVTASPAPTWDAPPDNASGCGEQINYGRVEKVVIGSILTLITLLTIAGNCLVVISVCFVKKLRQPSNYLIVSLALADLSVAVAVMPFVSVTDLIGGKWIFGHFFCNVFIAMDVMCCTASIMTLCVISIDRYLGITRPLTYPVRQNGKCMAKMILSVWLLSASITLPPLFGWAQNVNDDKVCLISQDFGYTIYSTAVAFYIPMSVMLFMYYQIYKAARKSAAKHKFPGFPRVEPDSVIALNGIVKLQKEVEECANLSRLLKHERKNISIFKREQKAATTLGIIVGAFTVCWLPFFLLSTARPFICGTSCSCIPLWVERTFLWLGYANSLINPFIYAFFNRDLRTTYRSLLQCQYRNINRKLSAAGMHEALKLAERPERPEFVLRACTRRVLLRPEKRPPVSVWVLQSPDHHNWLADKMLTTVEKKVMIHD
Chain of 5-hydroxytryptamine receptor 5A (Homo sapiens, UniProt P47898) (P47898 whole entry): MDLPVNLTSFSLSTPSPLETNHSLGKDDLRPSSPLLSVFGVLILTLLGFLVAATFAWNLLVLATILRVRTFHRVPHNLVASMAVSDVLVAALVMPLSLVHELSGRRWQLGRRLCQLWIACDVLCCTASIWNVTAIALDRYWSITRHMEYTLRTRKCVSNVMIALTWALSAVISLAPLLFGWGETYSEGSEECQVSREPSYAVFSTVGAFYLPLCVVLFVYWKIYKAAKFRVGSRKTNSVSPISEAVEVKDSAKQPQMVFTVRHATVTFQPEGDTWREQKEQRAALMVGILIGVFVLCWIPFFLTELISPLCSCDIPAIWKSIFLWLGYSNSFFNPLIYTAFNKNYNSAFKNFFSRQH
Chain of 5-hydroxytryptamine receptor 5A (Rattus norvegicus, UniProt P35364) (P35364 whole entry): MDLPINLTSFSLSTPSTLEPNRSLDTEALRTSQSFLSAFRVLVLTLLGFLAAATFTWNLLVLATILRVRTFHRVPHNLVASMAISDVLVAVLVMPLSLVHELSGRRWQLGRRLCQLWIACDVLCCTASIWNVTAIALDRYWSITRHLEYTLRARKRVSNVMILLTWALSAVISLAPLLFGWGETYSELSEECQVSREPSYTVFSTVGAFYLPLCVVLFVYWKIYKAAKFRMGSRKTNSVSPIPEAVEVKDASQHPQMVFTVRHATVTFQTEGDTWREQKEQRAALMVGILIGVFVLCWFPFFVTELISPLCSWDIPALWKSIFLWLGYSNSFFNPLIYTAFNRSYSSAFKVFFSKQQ
Chain of 5-hydroxytryptamine receptor 6 (P50406 whole entry): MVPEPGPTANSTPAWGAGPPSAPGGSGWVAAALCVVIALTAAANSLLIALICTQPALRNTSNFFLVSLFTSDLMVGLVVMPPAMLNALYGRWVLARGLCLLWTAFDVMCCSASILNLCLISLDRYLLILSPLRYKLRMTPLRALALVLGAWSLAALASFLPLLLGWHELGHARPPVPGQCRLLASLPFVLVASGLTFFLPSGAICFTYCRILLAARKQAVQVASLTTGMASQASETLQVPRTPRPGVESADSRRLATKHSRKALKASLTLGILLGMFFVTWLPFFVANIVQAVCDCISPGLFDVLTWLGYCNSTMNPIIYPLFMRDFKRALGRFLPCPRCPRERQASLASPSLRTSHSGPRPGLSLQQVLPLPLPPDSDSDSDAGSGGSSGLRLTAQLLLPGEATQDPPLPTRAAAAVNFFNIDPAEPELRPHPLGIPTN
Chain of 5-hydroxytryptamine receptor 2A (P28223 whole entry): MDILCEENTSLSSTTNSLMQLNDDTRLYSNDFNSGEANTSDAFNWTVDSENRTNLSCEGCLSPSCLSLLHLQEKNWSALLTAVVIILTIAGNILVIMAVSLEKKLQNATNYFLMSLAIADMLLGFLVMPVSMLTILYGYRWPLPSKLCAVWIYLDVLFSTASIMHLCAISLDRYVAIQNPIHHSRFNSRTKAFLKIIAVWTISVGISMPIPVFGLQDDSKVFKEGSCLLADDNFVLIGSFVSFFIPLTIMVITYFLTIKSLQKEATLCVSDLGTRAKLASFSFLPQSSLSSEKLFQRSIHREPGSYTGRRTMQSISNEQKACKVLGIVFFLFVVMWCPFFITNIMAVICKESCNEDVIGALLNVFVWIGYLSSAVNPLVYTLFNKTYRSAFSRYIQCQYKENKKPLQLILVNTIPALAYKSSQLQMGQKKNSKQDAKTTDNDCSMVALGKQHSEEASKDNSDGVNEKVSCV

Row | Compound | logD [2] | Ki [3] [nM] | Ki [4] [nM] | pKa [5] | Ki [6] [nM] | Ki [7] [nM] | Ki [10] [nM] | other results
1 | COc1cccc2c1N=C(NCC(F)F)NC2C (centres undefined) | -0.5 | 1660 | 747 | 10.2 | 38.9 | 53 | – | Selectivity ratio [1]: > 30; Selectivity ratio [8]: > 30; Selectivity ratio [9]: > 30
2 | CC1NC(NC[C@H]2CCCO2)=Nc2ccccc21 (some centres undefined) | -0.6 | – | – | – | – | – | 163 | –
3 | C[C@@H]1NC(N)=Nc2cccc(Cl)c21 | – | – | – | – | 6 | – | 1.6 | Ki [11]: 1060 nM; Ki [12]: 95.2 nM; Ki [13]: 1.3 nM; Ki [14]: 55 nM; Ki [15]: 1100 nM; Ki [16]: 1030 nM; Ki [17]: 257 nM
4 | C[C@H]1NC(NCC(F)F)=Nc2ccc(Cl)c(Cl)c21 | 2.7 | 238 | > 10000 | 8.5 | 1700 | 612 | 504 | –
5 | CC1NC(NCC(F)(F)F)=Nc2ccccc21 (centres undefined) | 0.5 | – | – | 9.2 | – | – | 488 | –
6 | C[C@H]1NC(N)=Nc2cccc(Cl)c21 | – | – | – | – | – | – | 415 | –
7 | CC1NC(NC2CCC2)=Nc2ccccc21 (centres undefined) | -0.6 | – | – | – | – | – | 122 | –
8 | CC1NC(N)=Nc2ccccc21 (centres undefined) | -1.4 | – | – | 10.5 | – | – | – | –
9 | C[C@@H]1NC(NCC(F)F)=Nc2ccc(Cl)c(Cl)c21 | 2.7 | 121 | 233 | 8.5 | 7.7 | 75 | 1.8 | Ki [18]: 2.6 nM; Selectivity ratio [1]: > 30; Selectivity ratio [8]: > 30; Selectivity ratio [9]: > 30
10 | CC(C)Oc1cccc2c1N=C(NCC(F)F)NC2C (centres undefined) | 0.1 | 2150 | 82 | 10.2 | 4.2 | 240 | 22.2 | Selectivity ratio [1]: > 30; Selectivity ratio [8]: > 30; Selectivity ratio [9]: > 30
11 | CCCCNC1=Nc2ccccc2C(C)N1 (centres undefined) | -0.3 | – | – | 10.7 | – | – | 189 | –
12 | CC1NC(NCCF)=Nc2ccccc21 (centres undefined) | – | – | – | – | – | – | 397 | –
13 | CCCNC1=Nc2ccccc2C(C)N1 (centres undefined) | -0.8 | – | – | 10.7 | – | – | 153 | –
14 | COc1c(Cl)ccc2c1C(C)NC(NCC(F)F)=N2 (centres undefined) | 1.5 | 233 | 1810 | 8.9 | 17.6 | 348 | 22.2 | Selectivity ratio [1]: > 30; Selectivity ratio [8]: > 30; Selectivity ratio [9]: > 30
15 | C[C@H]1NC(NCC(F)F)=Nc2cccc(Cl)c21 | – | – | – | – | – | – | 1470 | –
